Test results from ChEMBL document CHEMBL1137713, “Synthesis and antimalarial activity of pyrazolo and pyrimido benzothiazine dioxide derivatives” (2009).
Activity calls are given as the source filed them. No cut-off for these calls is given here.

Legend:
[1] = test system: Plasmodium berghei; experiment: Antimalarial activity against chloroquine-sensitive Plasmodium berghei ANKA infected BALB/c mice (Mus musculus) erythrocytes at 10 uM after 18 hrs as reduced hemoglobin hydrolysis; type: functional
How it was run: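 Trophozoite-rich extract from P. berghei-infected mouse blood (30–50% parasitemia, Percoll-enriched mature forms, saponin-lysed, freeze-thawed) digests native mouse hemoglobin with 10 mM GSH in 0.2 M acetate buffer pH 5.4. Compound is added in DMSO. Incubation is 37 °C for 18 h. Globin 14 kDa band is assessed by SDS-PAGE densitometry against a DMSO control and expressed as % inhibition of hydrolysis.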

[2] = molecular target: T1, Histidine-rich protein PFHRP-II (Plasmodium falciparum) (UniProt P05227); experiment: Inhibition of beta-hematin formation assessed as inhibition of flavoprotein polymerization at 5 to 100 mM after 48 hrs; type: functional
T1 sequence (whole entry): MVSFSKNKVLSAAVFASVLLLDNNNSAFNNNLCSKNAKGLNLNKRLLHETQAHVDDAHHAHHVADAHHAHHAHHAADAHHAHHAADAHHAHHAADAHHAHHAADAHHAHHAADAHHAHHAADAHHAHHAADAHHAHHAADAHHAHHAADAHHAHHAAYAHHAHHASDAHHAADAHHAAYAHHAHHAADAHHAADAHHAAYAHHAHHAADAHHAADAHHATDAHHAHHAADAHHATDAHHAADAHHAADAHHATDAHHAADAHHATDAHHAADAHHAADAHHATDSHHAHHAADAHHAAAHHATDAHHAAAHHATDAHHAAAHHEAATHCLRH
How it was run: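 Hemin chloride in DMSO is mixed with compound in DMSO (100–5 range), tested in triplicate, with water or DMSO controls. Reaction is started with 0.2 M acetate buffer pH 4.4 and run at 37 °C for 48 h. Pellet is washed twice with DMSO, dissolved in 0.2 N NaOH, diluted 1:2 in 0.1 N NaOH, and read at 405 nm. Result is % inhibition of FP polymerization.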

[3] = test system: Plasmodium berghei; experiment: Antimalarial activity as parasitaemia against chloroquine-sensitive Plasmodium berghei ANKA infected BALB/c mice (Mus musculus) erythrocytes at 25 mg/kg intraperitoneal dose for 4 days; type: functional
How it was run: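 Male Balb-C mice infected with 10^6 P. berghei ANKA-infected erythrocytes; n=6. Compound is given as a DMSO stock diluted in 2% saline–Tween 20, ip once daily for 4 days starting 2 h post-infection. Chloroquine is given at 25 mg/kg. Day-4 parasitemia is read from Giemsa smears and survival days are recorded versus untreated controls. Mean ± SEM.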

[4] = test system: Plasmodium berghei; experiment: Antimalarial activity as MST against chloroquine-sensitive Plasmodium berghei ANKA infected BALB/c mice (Mus musculus) erythrocytes at 25 mg/kg intraperitoneal dose for 4 days (RVb=11.66+/-1.66 days); type: functional
[5] = test system: Plasmodium berghei; experiment: Antimalarial activity against chloroquine-sensitive Plasmodium berghei ANKA infected BALB/c mice (Mus musculus) erythrocytes at 20 mg/kg intraperitoneal dose for 4 days
[6] = test system: Plasmodium berghei; experiment: Antimalarial activity against chloroquine-sensitive Plasmodium berghei ANKA infected BALB/c mice (Mus musculus) erythrocytes at 20 mg/kg intraperitoneal dose for 4 days as parasitaemia
[7] = test system: Plasmodium berghei; experiment: Antimalarial activity as MST against chloroquine-sensitive Plasmodium berghei ANKA infected BALB/c mice (Mus musculus) erythrocytes at 20 mg/kg intraperitoneal dose for 4 days (RVb=11.66+/-1.66 days); type: functional

Row | Structure (SMILES) | inhibition at 10 µM [1] [%] | inhibition [2] [%] | other results
1 | Nc1n[nH]c2c1S(=O)(=O)c1cc(Cl)ccc1N2c1cccc(Cl)c1 | 0 | < 5 | –
2 | CCN(CC)CCCC(C)Nc1ccnc2cc(Cl)ccc12 (configuration not stated) [CHLOROQUINE] | 24.1 | – | Activity [3]: 1.3%; Activity [4]: 30 days
3 | Nc1nc(N)c2c(n1)N(c1cccc(Cl)c1)c1cc(Cl)ccc1S2(=O)=O | 0 | < 5 | –
4 | Nc1nc(N)c2c(n1)N(c1ccc(Cl)cc1)c1cc(Cl)ccc1S2(=O)=O | 67.2 | < 5 | –
5 | Cc1ccc(C)c(N2c3ccc(Cl)cc3S(=O)(=O)c3c(N)n[nH]c32)c1 | 0 | < 5 | –
6 | Nc1nc(N)c2c(n1)N(c1cccc(Cl)c1)c1ccc(Cl)cc1S2(=O)=O | 0 | < 5 | –
7 | COc1cccc(N2c3cc(Cl)ccc3S(=O)(=O)c3c(N)n[nH]c32)c1 | 47.3 | < 5 | –
8 | COc1ccc(N2c3ccc(Cl)cc3S(=O)(=O)c3c(N)n[nH]c32)cc1 | 0 | < 5 | –
9 | CC(=O)N[C@@H](CC(C)C)C(=O)N[C@@H](CC(C)C)C(=O)N[C@H](C=O)CCCNC(=N)N [LEUPEPTIN] | 89.1 | – | –
10 | Nc1n[nH]c2c1S(=O)(=O)c1ccc(Cl)cc1N2c1ccc(Br)cc1 | 26.7 | < 5 | –
11 | COc1cccc(N2c3cc(Cl)ccc3S(=O)(=O)c3c(N)nc(N)nc32)c1 | 56.3 | < 5 | –
12 | COc1ccc(N2c3cc(Cl)ccc3S(=O)(=O)c3c(N)nc(N)nc32)cc1 | 40.9 | < 5 | –
13 | Cc1ccccc1N1c2cc(Cl)ccc2S(=O)(=O)c2c(N)n[nH]c21 | 92.3 | < 5 | Activity [5]: inactive; Activity [6]: 9.75%; Activity [7]: 13 days
14 | Nc1n[nH]c2c1S(=O)(=O)c1cc(Cl)ccc1N2c1ccc(Br)cc1 | 0 | < 5 | –
15 | Cc1ccccc1N1c2cc(Cl)ccc2S(=O)(=O)c2c(N)nc(N)nc21 | 72.6 | < 5 | –
16 | Cc1ccc(N2c3ccc(Cl)cc3S(=O)(=O)c3c(N)nc(N)nc32)cc1 | 0 | < 5 | –
17 | Nc1n[nH]c2c1S(=O)(=O)c1ccc(Cl)cc1N2c1ccc(Cl)c(Cl)c1 | 67.6 | < 5 | –
18 | Nc1nc(N)c2c(n1)N(c1ccc(Br)cc1)c1cc(Cl)ccc1S2(=O)=O | 49 | < 5 | –
19 | Cc1ccc(C)c(N2c3cc(Cl)ccc3S(=O)(=O)c3c(N)n[nH]c32)c1 | 69.4 | < 5 | –
20 | COc1ccc(N2c3cc(Cl)ccc3S(=O)(=O)c3c(N)n[nH]c32)cc1 | 54.8 | < 5 | –
21 | Nc1nc(N)c2c(n1)N(c1ccc(Cl)cc1)c1ccc(Cl)cc1S2(=O)=O | 0 | < 5 | –
22 | Cc1ccc(N2c3cc(Cl)ccc3S(=O)(=O)c3c(N)nc(N)nc32)cc1 | 50.1 | < 5 | –

Row | Structure (SMILES) | inhibition at 10 µM [1] [%] | inhibition [2] [%] | other results
23 | Cc1ccc(C)c(N2c3ccc(Cl)cc3S(=O)(=O)c3c(N)nc(N)nc32)c1 | 0 | < 5 | –
24 | COc1ccc(N2c3ccc(Cl)cc3S(=O)(=O)c3c(N)nc(N)nc32)cc1 | 0 | < 5 | –
25 | CC(C)CC(=O)N[C@H](C(=O)N[C@H](C(=O)N[C@@H](CC(C)C)[C@@H](O)CC(=O)N[C@@H](C)C(=O)N[C@@H](CC(C)C)[C@@H](O)CC(=O)O)C(C)C)C(C)C [PEPSTATIN] | 92.9 | – | –
26 | Cc1ccc(C)c(N2c3cc(Cl)ccc3S(=O)(=O)c3c(N)nc(N)nc32)c1 | 64.6 | < 5 | –
27 | Nc1nc(N)c2c(n1)N(c1ccc(Cl)c(Cl)c1)c1cc(Cl)ccc1S2(=O)=O | 76 | < 5 | –
28 | Cc1ccccc1N1c2ccc(Cl)cc2S(=O)(=O)c2c(N)n[nH]c21 | 0 | < 5 | –
29 | Nc1n[nH]c2c1S(=O)(=O)c1cc(Cl)ccc1N2c1ccc(Cl)cc1 | 0 | < 5 | –
30 | Nc1nc(N)c2c(n1)N(c1ccc(Cl)c(Cl)c1)c1ccc(Cl)cc1S2(=O)=O | 0 | < 5 | –
31 | Cc1ccc(N2c3cc(Cl)ccc3S(=O)(=O)c3c(N)n[nH]c32)cc1 | 78.8 | < 5 | –
32 | Cc1ccccc1N1c2ccc(Cl)cc2S(=O)(=O)c2c(N)nc(N)nc21 | 0 | < 5 | –
33 | Nc1n[nH]c2c1S(=O)(=O)c1ccc(Cl)cc1N2c1ccccc1 | 76.4 | < 5 | –
34 | Nc1n[nH]c2c1S(=O)(=O)c1ccc(Cl)cc1N2c1cccc(Cl)c1 | 58.9 | 85.4 | Activity [6]: 10.33%; Activity [7]: 12.5 days
35 | COc1cccc(N2c3ccc(Cl)cc3S(=O)(=O)c3c(N)n[nH]c32)c1 | 0 | < 5 | –
36 | Nc1n[nH]c2c1S(=O)(=O)c1ccc(Cl)cc1N2c1ccc(Cl)cc1 | 55.8 | < 5 | –
37 | Nc1nc(N)c2c(n1)N(c1ccccc1)c1cc(Cl)ccc1S2(=O)=O | 83.7 | < 5 | Activity [6]: 12.7%; Activity [7]: 10.8 days
38 | Nc1n[nH]c2c1S(=O)(=O)c1cc(Cl)ccc1N2c1ccccc1 | 0 | < 5 | –
39 | Nc1nc(N)c2c(n1)N(c1ccc(Br)cc1)c1ccc(Cl)cc1S2(=O)=O | 0 | < 5 | –
40 | COc1cccc(N2c3ccc(Cl)cc3S(=O)(=O)c3c(N)nc(N)nc32)c1 | 0 | < 5 | –
41 | Cc1ccc(N2c3ccc(Cl)cc3S(=O)(=O)c3c(N)n[nH]c32)cc1 | 0 | < 5 | –
42 | Nc1n[nH]c2c1S(=O)(=O)c1cc(Cl)ccc1N2c1ccc(Cl)c(Cl)c1 | 0 | < 5 | –
43 | Nc1nc(N)c2c(n1)N(c1ccccc1)c1ccc(Cl)cc1S2(=O)=O | 0 | < 5 | –
